Screening results (PubChem)
An excerpt weighted towards active compounds, which were near 2.5% of everything screened.
CHO parental Ca: ATP-evoked calcium signal inhibitors, parental CHO, primary screen, counter-screen for OX1R antagonist project, cell-based, fluorescence, Fluo-8 calcium dye | parental CHO-K1, ATP-induced calcium, Fluo-8 fluorescence | inhibition, % at 5.6 µM | 330,000 tested, 0.63% active | AID 463079, 2010;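 active = inhibition above that plate's mean sample inhibition plus 3 SD, cut at about 26% in these data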;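 note: 0% = ATP-challenged DMSO wells and 100% = DMSO wells without ATP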
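Assay system: parental CHO cells; Read-out basis: percent inhibition of ATP-evoked calcium rise, normalized to controls; Benchmarks: ATP and no-ATP DMSO wells; Compound dosing: single nominal dose of 5.6 µM per compound; Signal: Fluo-8 calcium dye fluorescence; Also added: ATP as calcium-mobilizing challenge; Repeats: singlicate.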
TRPML3 agonist: human TRPML3 channel agonists, primary screen, cell-based, HEK293 TRPML3-YFP, Fluo-8 calcium fluorescence, 3 µM. 220,000 tested, 0.29% active. Mucolipin-3 (Homo sapiens), Q8TDD5. activation, % at 3 µM. 100% = the carbachol control signal;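 active = activation above its plate's cutoff, the mean activation of the plate's test wells plus 3 SD, cut at about 12% in these data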;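 note: 0% = DMSO only wells and 100% = carbachol wells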
Target sequence (Q8TDD5 whole entry, looked up): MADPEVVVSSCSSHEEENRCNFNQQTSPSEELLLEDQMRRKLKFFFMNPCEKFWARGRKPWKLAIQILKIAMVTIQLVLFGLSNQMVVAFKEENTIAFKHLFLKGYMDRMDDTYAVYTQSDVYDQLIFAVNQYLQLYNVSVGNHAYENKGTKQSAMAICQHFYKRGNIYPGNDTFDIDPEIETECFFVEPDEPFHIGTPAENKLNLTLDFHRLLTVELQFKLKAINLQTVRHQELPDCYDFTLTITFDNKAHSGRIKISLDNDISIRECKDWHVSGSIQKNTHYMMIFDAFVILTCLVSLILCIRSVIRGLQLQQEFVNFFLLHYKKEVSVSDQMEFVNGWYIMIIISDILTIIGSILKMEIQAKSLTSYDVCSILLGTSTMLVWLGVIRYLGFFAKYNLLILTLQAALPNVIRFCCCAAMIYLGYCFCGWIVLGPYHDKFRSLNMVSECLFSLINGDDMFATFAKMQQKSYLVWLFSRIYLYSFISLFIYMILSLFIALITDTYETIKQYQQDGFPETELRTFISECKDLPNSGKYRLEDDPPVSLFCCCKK
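system = HEK293 cells stably carrying human TRPML3-YFP | doses = one concentration, 3 µM nominal, 0.3% DMSO | timing = dye loading 1 h 37 °C then 30 min ambient, 125 s read | detection = Fluo-8 calcium dye fluorescence, ex 470-495, em 515-575 nm | benchmarks = high control carbachol 87 µM, low control DMSO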
zfTRPN1 agonist: zebrafish TRPN1 channel agonists, primary screen, cell-based, HEK293, calcium fluorescence | HEK293 zebrafish TRPN1-YFP, Fluo-8 calcium fluorescence; 100% = response to 87 µM carbachol | activation, % at 3 µM | 220,000 tested, 0.18% active;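 active = activation above its plate's cutoff, the mean activation of test wells on that plate plus 3 SD, cut at about 19% in these data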;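 note: 0% = DMSO alone and 100% = 87 µM carbachol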
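Material: zebrafish TRPN1-YFP in HEK293 cells; Doses: single test compound dose, 3 µM nominal, 0.3% DMSO; Timing: dye loading 1 h at 37 °C, then 30 min room temperature; Technique: intracellular calcium fluorescence with Fluo-8; Benchmarks: high carbachol 87 µM, low DMSO alone.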
OX1R antag-1: OX1R (HCRTR1) antagonists, primary screen, fluorescence, CHO/OX1R cells, Fluo-8 calcium, orexin A; 330,000 tested, 0.43% active; AID 434989, 2010; Orexin/Hypocretin receptor type 1 (Homo sapiens), O43613; Fluo-8 calcium fluorescence; inhibition, % at 5 µM;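 active = inhibition above its plate's threshold, mean inhibition of all tested compounds on the plate plus 3 SD, cut at about 37% in these data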;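 note: 0% = orexin A challenge wells and 100% = SB-334867-A antagonist wells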
OX1R antag-2: antagonists of human orexin 1 receptor (OX1R) | Orexin/Hypocretin receptor type 1 (Homo sapiens), O43613 | inhibition, % at 6.6 µM | OX1R-expressing cells, FRET antagonist read-out | 330,000 tested, 1.8% active; in the data active = inhibition mostly above about 38%, no sharp cut-off; inactive = mostly below about 40%;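 note: 0% = agonist challenge alone and 100% = reference antagonist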
The depositor's hits bear a star; / = no result shown.

SMILES	CHO parental Ca	TRPML3 agonist	zfTRPN1 agonist	OX1R antag-1	OX1R antag-2
COC(=O)Nc1nn(-c2ccc(Cl)cc2)c(=O)c(C#N)c1C	3	0	-1	-3	59*
O=C1c2cccc3cc([N+](=O)[O-])cc(c23)C(=O)N1c1ccccc1O	-9	0	0	-22	43*
CCOC(=O)CN1C(=O)NC(C)(c2ccc(OC(F)F)cc2)C1=O (centres undefined)	14	0	0	-12	12
O=C(Nc1cccc(NC(=O)c2sc3ccccc3c2Cl)c1)c1ccco1	-22	1	0	-6	76*
COc1ccc(C(=O)c2oc3ccccc3c2N)cc1	-10	0	1	-5	36
COCCC(=O)N1CCC(Oc2ccc(C(=O)N3C[C@@H]4CCC[C@H]3C4)cc2)CC1	-9	/	/	-47	-1
C[C@@H](C(=O)Nc1ccc2ccccc2c1)[C@H]1C[C@]1(C)[C@H](NC(=O)OCc1ccccc1)c1ccccc1	-19	0	1	-53	13
COc1ccc(C(=O)CSc2cc(C)[nH]c(=O)n2)cc1	-11	/	/	-23	28
CC(=O)c1cccc(N/C=C\C(=O)c2ccc(C)cc2)c1	-15	0	2	-23	0
N#Cc1cc2nc(O)c(O)nc2cc1[N+](=O)[O-]	1	/	/	12	76*
Cc1ccc(S(=O)(=O)N2CCCC2C(=O)OCc2nc3ccccc3s2)cc1 (centres undefined)	59*	0	0	5	18
Cc1ccc(S(=O)(=O)N/N=C2/CCCCC2C2CCCCC2)cc1[N+](=O)[O-] (centres undefined)	-7	0	1	-15	13
CC(=O)Nc1ccc(S(=O)(=O)NC2CC3CCC2C3)cc1 (centres undefined)	1	/	/	-14	9
O=S(=O)(c1ccc2c(c1)OCCO2)N1CCN(c2ncnc3sccc23)CC1	40*	4	9	20	61
COc1ccc(NC(=O)c2ccc(NC(=O)c3ccncc3)cc2)cc1	-1	/	/	6	-5
COc1ccc(N=c2scc(C)n2CCCN2CCCC2=O)cc1	-9	1	0	-17	-1
Nc1nc(CSC(=S)N2CCCCC2)nc(Nc2ccccc2)n1	-22	-1	-3	11	69*
C1=C(c2ccccc2)CCN(c2ncnc3nc[nH]c23)C1	0	1	0	-16	50*
CCOC(=O)c1ccc(NC(=O)c2nc[nH]c2C(=O)N(C)Cc2ccccc2)cc1	-18	/	/	-7	57*
Cc1nnsc1SCCNC(=O)Nc1ccc(Cl)cc1	40*	8	15	36*	19
COc1ccc(CCOC(=O)c2ccc(N)c([N+](=O)[O-])c2)cc1	47*	/	/	19	33
O=C(Nc1ccc(-c2nc3cccnc3s2)cc1)c1ccco1	-4	1	3	-29	17
CCN(CC)c1ccc(/C=N/NC(=O)OC)c(O)c1	-22	0	0	-7	26
Cc1cc(C)nc(NS(=O)(=O)c2ccc(NS(=O)(=O)c3ccsc3)cc2)n1	3	1	1	5	2
O=C(Nc1ccc(Cl)cc1)Nc1ccc(Cl)c(Cl)c1	79*	/	/	84*	43*
SMILES	CHO parental Ca	TRPML3 agonist	zfTRPN1 agonist	OX1R antag-1	OX1R antag-2
Clc1cccc(Cl)c1/C=C/c1nc2ccccc2[nH]1	-26	-1	-2	-20	50*
Cc1cc(C)nc(SCC(=O)Nc2ccnc3ccccc23)n1	36*	4	9	35	44
COc1cccc(N2CCN(c3ncnc4c3cnn4-c3ccc(C)cc3C)CC2)c1	42*	2	5	39	43*
COc1ccc2c(CC(=O)OCc3nc4ccsc4c(=O)[nH]3)coc2c1	-13	/	/	-11	12
CN(C)c1ccc(/C=C(\NC(=O)c2ccccc2)C(=O)NCCCn2ccnc2)cc1	-5	/	/	-1	40*
O=C(O)c1ccc(N/N=C/C=C/c2ccc([N+](=O)[O-])o2)cc1	52*	/	/	49*	63
COCCCN1C(=O)c2ccc(C(=O)OCC(=O)N3CCN(c4ccccc4)CC3)cc2C1=O	-3	/	/	2	46*
CCOc1cc(/C=C2\CCC/C(=C\c3cc(Cl)c(O)c(OCC)c3)C2=O)cc(Cl)c1O	21	0	-1	29	75*
COc1ccc(NC(=O)c2cc(-c3cc(C)ccc3O)n[nH]2)cc1Cl	-6	0	0	4	71*
COc1cccc(/C=N/Nc2snc(SC)c2C#N)c1	-7	0	1	4	67*
Cc1ccc(S(=O)(=O)CCC(=O)OCC(=O)N2c3ccccc3CC2C)cc1 (centres undefined)	-14	/	/	-6	11
O=C(O)C1CCN(C(=O)c2ccccc2Cl)CC1	-12	1	-1	-15	11
O=C(Nc1cccc(-c2cnc3ccccc3n2)c1)c1ccccc1	-12	1	1	-17	15
NC(=O)CN1C(=O)C(O)(CC(=O)c2ccccc2O)c2ccccc21 (centres undefined)	3	1	0	6	56*
C=CCn1c(C)cc(C(=O)CSc2nnc(Cc3ccccc3)o2)c1C	-14	-1	1	-26	5
O=C(NC1CCCC1)c1ccc2nc(-c3ccco3)c(-c3ccco3)nc2c1	-7	-1	2	-12	63*
Cc1nnc(SCC(=O)c2cc(C)n(-c3ccc4c(c3)OCO4)c2C)s1	-7	17*	27*	0	7
CC(=O)c1cc(N2CCC(C(=O)O)CC2)ccc1[N+](=O)[O-]	-18	1	-2	-10	67*
O=C(NCCOc1ccccc1F)c1cccc(S(=O)(=O)N2CCN(c3ccccc3)CC2)c1	-6	/	/	-16	15
Cc1ccc(S(=O)(=O)N2[C@@H](c3ccc(Br)cc3)C(C(=O)O)=CC[C@H]2c2cccs2)cc1	-11	/	/	-8	14
CCn1c(=NC(=O)CS(=O)(=O)c2ccccc2)sc2cccc(OC)c21	5	/	/	20	33*
CCC1Oc2ccccc2C(=O)N(CC(=O)c2ccc3c(c2)OCCO3)C1=O (centres undefined)	-14	/	/	-6	7
Cc1cc(C)c(NC(=O)CN(C)C(=O)C2CC(=O)N(c3cccc4ccccc34)C2)c(C)c1 (centres undefined)	-18	/	/	-30	7
Cc1cc(C)n2nc(C(=O)NCC(=O)Nc3ccc(F)c(F)c3)nc2n1	0	/	/	-14	8
NNc1nc(-c2ccccc2)nc2sc3c(c12)CCCC3	-19	1	0	-17	8
